# The source made the active and inactive calls. The rule behind the calls is not given here.
# Legend:
# [1] = Cysteamine reactivity assessed as aromatic signals at 1 mM measured after 30 mins by LC-MS/MS analysis; format: physicochemical; settings: 0.5 h, 1000 µM
# [2] = Cytotoxicity against mouse P815B cells incubated for 2 to 4 hrs by MTS assay; format: cell-based, P815; settings: time 2-4 hrs, read-out: LD50 (the source's name)
# How it was run: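 1 × 10⁵ cells per well in DMEM; MTS with PMS, diluted in PBS, added to the wells; incubated 2–4 h at 37 °C; absorbance read at 490 nm.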
# [3] = Toxicity in mouse P815 cells assessed as cell cycle distribution at > 100 uM measured after 6 to 12 hrs by propidium iodide DNA staining based flow cytometry; settings: time 6-12 hrs
# [4] = Cysteamine reactivity assessed as aromatic signals at 1 mM measured after 30 mins by 1H NMR spectroscopy; format: physicochemical; settings: 0.5 h, 1000 µM
# [5] = target: Indoleamine 2,3-dioxygenase 1 (Homo sapiens) (UniProt P14902); test: Inhibition of human IDO1 assessed as reduction in kynurenine production at 100 uM using tryptophan as substrate by cellular assay
# Chain of Indoleamine 2,3-dioxygenase 1 (Homo sapiens) (P14902 whole entry, looked up): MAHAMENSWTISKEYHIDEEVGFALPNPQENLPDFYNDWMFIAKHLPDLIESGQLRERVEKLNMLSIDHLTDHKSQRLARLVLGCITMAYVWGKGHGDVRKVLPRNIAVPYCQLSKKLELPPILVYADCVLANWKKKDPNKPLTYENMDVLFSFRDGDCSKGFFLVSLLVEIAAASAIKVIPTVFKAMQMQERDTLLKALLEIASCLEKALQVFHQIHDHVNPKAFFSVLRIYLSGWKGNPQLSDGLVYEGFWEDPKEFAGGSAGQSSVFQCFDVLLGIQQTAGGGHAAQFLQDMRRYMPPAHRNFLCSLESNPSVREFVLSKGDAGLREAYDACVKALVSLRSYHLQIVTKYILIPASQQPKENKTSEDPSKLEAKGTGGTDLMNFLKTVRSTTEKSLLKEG
# [6] = target: Indoleamine 2,3-dioxygenase 1 (Homo sapiens) (UniProt P14902); test: Inhibition of human IDO1 assessed as reduction in kynurenine production at 100 uM using tryptophan as substrate by enzymatic assay
# [7] = Metabolic stability in liver microsomes (unknown origin) assessed as half life at 10 uM by UPLC analysis; format: ADME, Microsome
# [8] = target: Tryptophan 2,3-dioxygenase (Homo sapiens, UniProt P48775); test: Inhibition of human TDO2 expressed in HEK293E cells assessed as reduction in N-formylkynurenine formation using tryptophan as substrate measured after 24 hrs by HPLCC based UV spectrometry; format: cell-based, HEK2936E
# Chain of Tryptophan 2,3-dioxygenase (P48775 whole entry): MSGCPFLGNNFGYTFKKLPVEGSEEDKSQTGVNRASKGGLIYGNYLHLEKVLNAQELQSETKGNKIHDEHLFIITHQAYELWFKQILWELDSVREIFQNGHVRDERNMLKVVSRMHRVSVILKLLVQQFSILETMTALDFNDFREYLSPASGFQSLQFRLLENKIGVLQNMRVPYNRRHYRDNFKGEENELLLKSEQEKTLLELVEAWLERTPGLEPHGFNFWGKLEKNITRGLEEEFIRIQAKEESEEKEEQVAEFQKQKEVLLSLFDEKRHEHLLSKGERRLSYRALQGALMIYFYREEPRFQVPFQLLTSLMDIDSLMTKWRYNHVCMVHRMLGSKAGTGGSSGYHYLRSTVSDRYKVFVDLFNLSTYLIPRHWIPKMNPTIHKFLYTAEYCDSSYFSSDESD
structure (smiles),measurement,setting,value
c1ccc2c(-c3ccc4n[nH]nc4c3)c[nH]c2c1,Drug metabolism,[1],Metabolite_Notdetected
same,CC50,[2],> 100 µM
same,Activity,[3],Non-Toxic
same,Drug metabolism,[4],Metabolite_Notdetected
Fc1ccc2c(/C=C/c3nnn[nH]3)c[nH]c2c1,inhibition,[5],inactive
same,inhibition,[6],inactive
same,Drug metabolism,[1],Metabolite_Detected
same,CC50,[2],> 100 µM
same,half-life at 10 µM,[7],> 1440 min
same,Drug metabolism,[4],Metabolite_Detected
c1ccc2c(-c3ccc4ncncc4c3)c[nH]c2c1,CC50,[2],> 100 µM
FC(F)(F)Cn1nnc2ccc(-c3c[nH]c4ccccc34)cc21,half-life at 10 µM,[7],45 min
c1ccc2c(-c3ccc4ccncc4c3)c[nH]c2c1,CC50,[2],> 20 µM
c1ccc2c(-c3ccc4cnccc4c3)c[nH]c2c1,CC50,[2],> 30 µM
O=S(=O)(c1ccc(-c2c[nH]c3cc(F)ccc23)cn1)N1CCNCC1,IC50,[8],3.2 µM
c1ccc2c(-c3ccc4cncnc4c3)c[nH]c2c1,CC50,[2],> 100 µM
O=C1NCC2C=CC(c3c[nH]c4ccccc34)=CC2N1 (stereo not given),CC50,[2],> 30 µM
Fc1ccc2c(/C=C/c3cccnc3)c[nH]c2c1,inhibition,[5],inactive
same,inhibition,[6],inactive
same,CC50,[2],> 80 µM
